# ChEMBL document CHEMBL4152256, “Structure-activity relationship of new antimalarial 1-aryl-3-susbtituted propanol derivatives: Synthesis, preliminary toxicity profiling, parasite life cycle stage studies, target exploration, and targeted delivery” (Eur J Med Chem, 2018)
# The source made the active and inactive calls. The rule behind the calls is not given here.
# Experiments:
# [1] = Genotoxicity in Salmonella typhimurium TA1535 harboring pSK1002 assessed as survival at 0.25 mg/ml in presence of Sprague-Dawley rat liver S9 fraction after by SOS/umu assay relative to control; type: toxicity, organism-based; conditions: salmonella enterica subsp. enterica serovar typhimurium, read-out: Survival
# [2] = Genotoxicity in Salmonella typhimurium TA1535 harboring pSK1002 assessed as survival at 0.031 mg/ml in absence of Sprague-Dawley rat liver S9 fraction after by SOS/umu assay relative to control; type: toxicity, organism-based; conditions: salmonella enterica subsp. enterica serovar typhimurium, read-out: Survival
# [3] = Genotoxicity in Salmonella typhimurium TA1535 harboring pSK1002 assessed as survival at 0.25 mg/ml in absence of Sprague-Dawley rat liver S9 fraction after by SOS/umu assay relative to control; type: toxicity, organism-based; conditions: salmonella enterica subsp. enterica serovar typhimurium, read-out: Survival
# [4] = Genotoxicity in Salmonella typhimurium TA1535 harboring pSK1002 assessed as umu gene induction at 0.5 mg/ml in presence of Sprague-Dawley rat liver S9 fraction after by SOS/umu assay relative to control; type: toxicity, organism-based; conditions: salmonella enterica subsp. enterica serovar typhimurium, read-out: FC
# Plasmodium falciparum [5] = experiment: Antiplasmodial activity against chloroquine-sensitive Plasmodium falciparum 3D7 by [3H]-hypoxanthine incorporation assay; type: functional, organism-based
# Procedure, shortened: (§1)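 Blood-stage P. falciparum 3D7 and FCR-3 were tested by a modified [3H]-hypoxanthine incorporation assay. Chloroquine was the reference in all runs.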
# [6] = Genotoxicity in Salmonella typhimurium TA1535 harboring pSK1002 assessed as survival at 0.008 mg/ml in presence of Sprague-Dawley rat liver S9 fraction after by SOS/umu assay relative to control; type: toxicity, organism-based; conditions: salmonella enterica subsp. enterica serovar typhimurium, read-out: Survival
# Plasmodium falciparum [7] = experiment: Antiplasmodial activity against multidrug-resistant Plasmodium falciparum FCR-3 by [3H]-hypoxanthine incorporation assay; type: functional, organism-based, FCR-3/Gambia; procedure, shortened: as §1
# [8] = Genotoxicity in Salmonella typhimurium TA1535 harboring pSK1002 assessed as survival at 0.5 mg/ml in absence of Sprague-Dawley rat liver S9 fraction after by SOS/umu assay relative to control; type: toxicity, organism-based; conditions: salmonella enterica subsp. enterica serovar typhimurium, read-out: Survival
# [9] = Genotoxicity in Salmonella typhimurium TA1535 harboring pSK1002 assessed as umu gene induction at 0.25 mg/ml in absence of Sprague-Dawley rat liver S9 fraction after by SOS/umu assay relative to control; type: toxicity, organism-based; conditions: salmonella enterica subsp. enterica serovar typhimurium, read-out: FC
# [10] = Genotoxicity in Salmonella typhimurium TA1535 harboring pSK1002 assessed as survival at 0.008 mg/ml in absence of Sprague-Dawley rat liver S9 fraction after by SOS/umu assay relative to control; type: toxicity, organism-based; conditions: salmonella enterica subsp. enterica serovar typhimurium, read-out: Survival
# [11] = Genotoxicity in Salmonella typhimurium TA1535 harboring pSK1002 assessed as umu gene induction at 0.031 mg/ml in absence of Sprague-Dawley rat liver S9 fraction after by SOS/umu assay relative to control; type: toxicity, organism-based; conditions: salmonella enterica subsp. enterica serovar typhimurium, read-out: FC
# [12] = Genotoxicity in Salmonella typhimurium TA1535 harboring pSK1002 assessed as survival at 0.5 mg/ml in presence of Sprague-Dawley rat liver S9 fraction after by SOS/umu assay relative to control; type: toxicity, organism-based; conditions: salmonella enterica subsp. enterica serovar typhimurium, read-out: Survival
# [13] = Genotoxicity in Salmonella typhimurium TA1535 harboring pSK1002 assessed as umu gene induction at 0.25 mg/ml in presence of Sprague-Dawley rat liver S9 fraction after by SOS/umu assay relative to control; type: toxicity, organism-based; conditions: salmonella enterica subsp. enterica serovar typhimurium, read-out: FC
# [14] = Genotoxicity in Salmonella typhimurium TA1535 harboring pSK1002 assessed as umu gene induction at 0.5 mg/ml in absence of Sprague-Dawley rat liver S9 fraction after by SOS/umu assay relative to control; type: toxicity, organism-based; conditions: salmonella enterica subsp. enterica serovar typhimurium, read-out: FC
# [15] = Genotoxicity in Salmonella typhimurium TA1535 harboring pSK1002 assessed as survival at 0.001 mg/ml in absence of Sprague-Dawley rat liver S9 fraction after by SOS/umu assay relative to control; type: toxicity, organism-based; conditions: salmonella enterica subsp. enterica serovar typhimurium, read-out: Survival
# Plasmodium falciparum [16] = experiment: Antiplasmodial activity against multidrug-resistant Plasmodium falciparum C235 after 72 hrs by MSF assay; type: functional, organism-based; conditions: C235, 72 h
# Procedure, shortened: (§2)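 D6 and C235 strains from the Walter Reed Army Institute of Research were tested by the Malaria SYBR Green-I fluorescence assay.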
# Plasmodium falciparum [17] = experiment: Antiplasmodial activity against Plasmodium falciparum D6 after 72 hrs by MSF assay; type: functional, organism-based; conditions: D6, 72 h; procedure, shortened: as §2
# Plasmodium berghei [18] = experiment: Antiplasmodial activity against GFP-fused Plasmodium berghei sporozoites infected in human HepG2A16 cells treated simultaneously with infection by fluorescence microscopic analysis; type: functional, organism-based
# Procedure, shortened: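 HepG2-A16 cells (3 × 10^4/well, collagen-coated) infected with PbGFP sporozoites (5 × 10^3 to 1 × 10^4/well) and treated at the same time. Top concentration 10 µg/mL in DMEM, seven serial dilutions. Medium and compound renewed at 3 h and every 24 h. After 40 h at 37 °C: methanol fixation, anti-Plasmodium Hsp70 immunolabeling, Alexa 594 secondary, DAPI; high-content imaging.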
# [19] = Solubility of the compound in DSPC:cholesterol:DSPE-PEG2000-Mal:DOPE-Rho lipid mixture at 250 uM; type: physicochemical
# Procedure, shortened: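 Compound added at 250 µM drug to the initial liposome lipid mixture (10 mM total lipid); precipitation and UV-visible absorbance above 300 nm assessed after encapsulation, removal of unencapsulated material and extraction with 1% w/v SDS in RPMI-A.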
# Plasmodium berghei [20] = experiment: Antiplasmodial activity against Plasmodium berghei ANKA infected in mouse assessed as mouse survival time at 50 mg/kg/day, po for 4 consecutive days starting from 2 hrs post infection by MSF assay; type: functional
# Procedure, shortened: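 Swiss male mice (20 ± 2 g) infected i.p. with 10^7 P. berghei ANKA parasitized cells in 0.1 mL 0.9% saline (day 0). Oral dosing began 2 h post-infection and continued daily on days 0–3, five mice per batch. Test drugs were given at 50 mg/kg/day in water:DMSO and chloroquine diphosphate at 3 mg/kg/day; a vehicle control was included. Survival was checked daily, and parasitemia was read on day 4 by modified MSF assay.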
# Plasmodium berghei [21] = experiment: Antiplasmodial activity against Plasmodium berghei ANKA infected in mouse assessed as inhibition of parasitemia at 50 mg/kg/day, po for 4 consecutive days starting from 2 hrs post infection by MSF assay relative to control; type: functional
# Procedure, shortened: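 Swiss male mice (20 ± 2 g) infected ip with 10^7 P. berghei ANKA parasitized cells (day 0). Five per group dosed orally 2 h after infection and daily on days 0–3. Test compounds at 50 mg/kg/day in water:DMSO; chloroquine diphosphate at 3 mg/kg/day; vehicle controls. Parasitemia measured on day 4 by MSF assay; survival checked daily.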
# Plasmodium falciparum [22] = experiment: Binding affinity to Plasmodium falciparum GRP94 nucleotide binding domain at 0.5 mM by SYPRO orange dye based DSF analysis
# Procedure, shortened: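 Recombinant P. falciparum Hsp90 or GRP94 nucleotide-binding domain (0.05–0.2 mg/mL, optimized per protein) in 25 mM HEPES pH 7.5, 250 mM NaCl. Compound final concentration was 0.5 mM, with SYPRO Orange at 1:1000. Samples were heated from 18 to 90 °C at 1 °C/min. Tm was taken as the Boltzmann-fit inflection point. ΔTm = Tm with ligand minus Tm without, and shifts beyond ±1 °C were counted significant.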
# [23] = Plasmodium falciparum, FCR-3/Gambia, 3 h
# [24] = Plasmodium berghei, HepG2A16, read-out: IC50
Structure (SMILES),viability at 0.25 mg/ml [1],viability at 0.031 mg/ml [2],viability at 0.25 mg/ml [3],"IC50 (Plasmodium falciparum [5]; Plasmodium falciparum, 3D7)",viability at 0.008 mg/ml [6],IC50 (Plasmodium falciparum [7]; [23]),fold induction at 0.25 mg/ml [9],viability at 0.008 mg/ml [10],fold induction at 0.031 mg/ml [11],fold induction at 0.25 mg/ml [13],viability at 0.001 mg/ml [15],IC50 (Plasmodium falciparum [16]),IC50 (Plasmodium falciparum [17]),IC50 (Plasmodium berghei [18]),solubility [19],MSD (Plasmodium berghei [20]),inhibition in vivo at 50 mg/kg/day (Plasmodium berghei [21]),Activity (Plasmodium falciparum [22]),other results
OC(CCN1CCN(c2ccc(F)cc2)CC1)c1ccc(F)c2ccccc12 (configuration not stated),66.2%,87%,51.2%,430 nM,98.7%,4050 nM,1.1,122%,0.7,0.9,111%,–,–,–,–,–,–,–,fold induction at 0.5 mg/ml [4]: 1.2; viability at 0.5 mg/ml [8]: 196%; viability at 0.5 mg/ml [12]: 112%; fold induction at 0.5 mg/ml [14]: 0.6
COc1ccccc1N1CCN(CCC(O)c2ccc(F)cc2)CC1 (stereo in doubt; 66),90.4%,116%,98.8%,–,88.2%,–,1.1,114%,1,1,110%,7260 nM,6320 nM,Not Active,Insoluble,12 days,96.4%,–,IC50 (Plasmodium falciparum [5]): 7310 nM; IC50 (Plasmodium falciparum [7]): 190 nM
N#Cc1ccc(N2CCC(NCCC(O)c3ccc(F)c4ccccc34)CC2)c(C(F)(F)F)c1 (stereo in doubt; 72),–,30.2%,–,–,52.9%,–,–,32.9%,0.7,–,132%,120 nM,80 nM,–,Soluble,10 days,80.4%,–,IC50 (Plasmodium berghei [18]; [24]): 2700 nM; IC50 (Plasmodium falciparum [5]): 130 nM; IC50 (Plasmodium falciparum [7]): 80 nM
N#Cc1ccc(N2CCC(NCCC(O)c3ccc(F)c4ccccc34)CC2)c(Br)c1 (configuration not stated),–,19.4%,–,220 nM,87.4%,70 nM,–,18.9%,1.5,–,104%,150 nM,120 nM,–,–,10 days,≤ 50%,inactive,–
OC(CCN1CC=C(c2ccc(F)cc2)CC1)c1ccc2c(c1)OCO2 (configuration not stated),96%,113%,128%,17400 nM,96%,1700 nM,0.7,128%,0.8,1,131%,–,–,Not Active,–,–,–,–,fold induction at 0.5 mg/ml [4]: 0.9; viability at 0.5 mg/ml [8]: 81.4%; viability at 0.5 mg/ml [12]: 87.1%; fold induction at 0.5 mg/ml [14]: 0.9
COc1ccccc1C1=CCN(CCC(O)c2ccc(F)c3ccccc23)CC1 (configuration not stated),182%,47.2%,233%,100 nM,96.9%,1300 nM,0.1,76.4%,1.3,0.2,81.7%,230 nM,150 nM,Not Active,Insoluble,–,–,–,–
OC(CCN1CCN(C(c2ccccc2)c2ccccc2)CC1)c1ccc(F)c(F)c1 (configuration not stated),–,20.7%,–,380 nM,101%,370 nM,–,105%,1.9,–,110%,–,–,Not Active,Insoluble,9 days,–,–,inhibition (Plasmodium berghei [21]): inactive
Oc1ccc(C(O)CCN2CC=C(c3ccc(F)cc3)CC2)cc1 (configuration not stated),–,105%,–,22200 nM,108%,2880 nM,–,98.3%,1.1,–,87.9%,–,–,Not Active,–,–,–,–,–
N#Cc1ccc(N2CCC(NCCC(O)c3ccc(F)c4ccccc34)CC2)c(Cl)c1 (configuration not stated),–,42.2%,–,150 nM,35.1%,90 nM,–,33.7%,0.5,–,130%,170 nM,120 nM,–,–,10 days,≤ 50%,inactive,IC50 (Plasmodium berghei [18]; [24]): 3410 nM
N#Cc1ccc(C(O)CCN2CC=C(c3ccc(F)cc3)CC2)cc1 (configuration not stated),95.1%,77.3%,75.8%,8480 nM,108%,1330 nM,1.2,89.4%,1.2,1.1,109%,–,–,–,–,–,–,–,fold induction at 0.5 mg/ml [4]: 0.9; viability at 0.5 mg/ml [8]: 66.5%; viability at 0.5 mg/ml [12]: 99.1%; fold induction at 0.5 mg/ml [14]: 1.2
OC(CCN1CCN(C(c2ccccc2)c2ccccc2)CC1)c1ccc(F)c2ccccc12 (configuration not stated),–,107%,–,620 nM,143%,330 nM,–,80.6%,1,–,81%,170 nM,100 nM,–,Insoluble,9 days,–,inactive,IC50 (Plasmodium berghei [18]; [24]): 5420 nM; inhibition (Plasmodium berghei [21]): inactive
COc1ccccc1N1CCN(CCC(O)c2ccc(F)c3ccccc23)CC1 (configuration not stated),115%,58.4%,147%,70 nM,99.1%,220 nM,0.3,67.1%,1.3,0.4,70.5%,410 nM,280 nM,Not Active,Insoluble,10 days,≤ 50%,inactive,–
